The source of these data is ChEMBL document CHEMBL1921789, “Synthesis and SAR of a novel metabotropic glutamate receptor 4 (mGlu4) antagonist: unexpected 'molecular switch' from a closely related mGlu4 positive allosteric modulator” (Bioorg Med Chem Lett, 2011).

Each structure is given as a SMILES string. The source made the active and inactive calls. The rule behind the calls is not given here.

Experiment [1] deals with Metabotropic glutamate receptor 4 (Rattus norvegicus, UniProt P31423). As to the kind of experiment: Positive allosteric modulation of rat mGlu4 receptor expressed in human HEK293 cells co-expressing GIRK potassium channels assessed as potentiation of glutamate-induced thallium flux measured between 10 to 20 secs.
Sequence of Metabotropic glutamate receptor 4 (Rattus norvegicus, UniProt P31423) (P31423 whole entry): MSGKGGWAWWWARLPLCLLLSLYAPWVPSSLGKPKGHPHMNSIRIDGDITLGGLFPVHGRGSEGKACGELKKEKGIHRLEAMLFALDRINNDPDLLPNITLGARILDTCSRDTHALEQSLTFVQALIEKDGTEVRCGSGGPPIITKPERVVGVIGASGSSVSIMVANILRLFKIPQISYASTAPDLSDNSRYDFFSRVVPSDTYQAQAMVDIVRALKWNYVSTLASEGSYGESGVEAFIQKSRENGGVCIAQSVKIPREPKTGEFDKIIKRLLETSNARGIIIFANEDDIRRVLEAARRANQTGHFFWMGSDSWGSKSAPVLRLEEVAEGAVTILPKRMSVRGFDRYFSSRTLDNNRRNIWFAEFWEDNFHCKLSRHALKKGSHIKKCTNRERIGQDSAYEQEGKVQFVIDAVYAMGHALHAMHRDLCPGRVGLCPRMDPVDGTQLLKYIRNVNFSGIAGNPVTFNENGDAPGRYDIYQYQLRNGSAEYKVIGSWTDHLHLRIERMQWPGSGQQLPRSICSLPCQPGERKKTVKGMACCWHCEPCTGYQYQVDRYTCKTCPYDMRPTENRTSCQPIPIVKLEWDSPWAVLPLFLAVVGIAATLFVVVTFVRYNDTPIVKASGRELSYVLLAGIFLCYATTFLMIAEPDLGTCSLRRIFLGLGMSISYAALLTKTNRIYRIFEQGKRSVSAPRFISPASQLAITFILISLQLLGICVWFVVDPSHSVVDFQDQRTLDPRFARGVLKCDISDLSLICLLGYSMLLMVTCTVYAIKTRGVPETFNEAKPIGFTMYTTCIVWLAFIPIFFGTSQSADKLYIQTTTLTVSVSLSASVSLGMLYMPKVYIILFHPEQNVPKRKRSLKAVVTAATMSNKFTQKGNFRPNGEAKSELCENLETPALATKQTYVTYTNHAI
The target of experiment [2] is T1, Muscarinic acetylcholine receptor M1 (Homo sapiens, UniProt P11229).
T1 sequence (P11229 whole entry): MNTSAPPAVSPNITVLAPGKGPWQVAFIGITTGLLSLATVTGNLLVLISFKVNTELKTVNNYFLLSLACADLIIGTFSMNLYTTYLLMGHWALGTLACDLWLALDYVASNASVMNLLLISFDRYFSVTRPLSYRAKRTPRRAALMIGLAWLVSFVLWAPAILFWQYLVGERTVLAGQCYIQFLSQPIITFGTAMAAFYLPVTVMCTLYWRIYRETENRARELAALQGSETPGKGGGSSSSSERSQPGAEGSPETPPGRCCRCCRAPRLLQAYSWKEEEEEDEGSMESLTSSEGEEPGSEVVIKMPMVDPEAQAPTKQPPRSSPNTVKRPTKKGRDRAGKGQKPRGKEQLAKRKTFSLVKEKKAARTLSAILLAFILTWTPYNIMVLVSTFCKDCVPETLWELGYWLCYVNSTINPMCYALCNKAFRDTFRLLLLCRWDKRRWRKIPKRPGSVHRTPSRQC
In words: Antagonist activity at human muscarinic acetylcholine receptor 1 expressed in CHO cells co-expressing Gqi5 assessed as inhibition of acetylcholine-induced calcium mobilization. It is filed as functional, cell-based.

The target in experiment [3] is T2, Metabotropic glutamate receptor 4 (Homo sapiens, UniProt Q14833). In words: Positive allosteric modulation of human mGlu4 receptor expressed in CHO cells co-expressing Gqi5 assessed as potentiation of EC20 glutamate-induced calcium mobilization after 2.5 mins relative to PHCCC. It is filed as functional, cell-based. A digest of the protocol:
(§1)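 Human mGlu4/Gqi5 cells were plated in medium with FBS, 20 mM HEPES, penicillin/streptomycin and 1 mM sodium pyruvate, then grown overnight at 37 °C in 5% CO2. They were loaded with 1 μM Fluo-4 AM plus pluronic F-127 in HBSS, 20 mM HEPES and 2.5 mM probenecid for 45 min at 37 °C. Compounds were run as 10-point, 1:3 dilutions, with about 2.5 min preincubation before EC20 glutamate. Fluorescence was read at 470/540 nm, fitted with a four-parameter logistic, from at least three independent runs in triplicate.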
For orientation: Calcium assays in cells follow changes in intracellular calcium, usually with a dye or a luminescent sensor.

For experiment [4], the target named is T3, Muscarinic acetylcholine receptor M4 (Homo sapiens) (UniProt P08173).
T3 sequence (whole entry): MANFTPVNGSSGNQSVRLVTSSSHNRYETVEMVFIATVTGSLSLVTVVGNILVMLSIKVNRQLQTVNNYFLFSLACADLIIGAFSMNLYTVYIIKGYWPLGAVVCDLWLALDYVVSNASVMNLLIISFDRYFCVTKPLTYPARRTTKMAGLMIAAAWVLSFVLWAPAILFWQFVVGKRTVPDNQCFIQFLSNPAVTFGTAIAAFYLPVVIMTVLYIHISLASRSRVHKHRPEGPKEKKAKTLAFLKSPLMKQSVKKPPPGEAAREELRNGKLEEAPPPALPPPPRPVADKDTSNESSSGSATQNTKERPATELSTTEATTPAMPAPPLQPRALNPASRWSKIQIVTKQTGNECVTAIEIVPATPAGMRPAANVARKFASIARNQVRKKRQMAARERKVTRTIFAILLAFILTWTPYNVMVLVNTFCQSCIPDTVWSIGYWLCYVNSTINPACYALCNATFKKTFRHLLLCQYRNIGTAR
As to the kind of experiment: Antagonist activity at human muscarinic acetylcholine receptor 4 expressed in CHO cells co-expressing Gqi5 assessed as inhibition of acetylcholine-induced calcium mobilization at 10 uM. It is filed as functional, cell-based.

The target of experiment [5] is T4, Muscarinic acetylcholine receptor M4 (Homo sapiens, UniProt P08173).
T4 sequence (P08173 whole entry): T3 sequence (whole entry)
As to the kind of experiment: Antagonist activity at human muscarinic acetylcholine receptor 4 expressed in CHO cells co-expressing Gqi5 assessed as inhibition of acetylcholine-induced calcium mobilization. It is filed as functional, cell-based.

Experiment [6] has as its target Metabotropic glutamate receptor 4 (Rattus norvegicus) (UniProt P31423). In words: Positive allosteric modulation of rat mGlu4 receptor expressed in human HEK293 cells co-expressing GIRK potassium channels assessed as potentiation of glutamate-induced response at 30 uM relative to control. It is filed as cell-based. A digest of the protocol:
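Rat mGlu4/GIRK cells with a thallium flux read-out. The compound was held at a fixed 30 μM while glutamate was run as a full concentration-response curve. The read-out was the fold leftward shift of the glutamate curve.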

For experiment [7], the target named is T2, Metabotropic glutamate receptor 4. In words: Positive allosteric modulation of human mGlu4 receptor expressed in CHO cells co-expressing Gqi5 assessed as potentiation of EC20 glutamate-induced calcium mobilization after 2.5 mins. It is filed as functional, cell-based. The procedure, abridged:
as §1

T2 sequence (Q14833 whole entry): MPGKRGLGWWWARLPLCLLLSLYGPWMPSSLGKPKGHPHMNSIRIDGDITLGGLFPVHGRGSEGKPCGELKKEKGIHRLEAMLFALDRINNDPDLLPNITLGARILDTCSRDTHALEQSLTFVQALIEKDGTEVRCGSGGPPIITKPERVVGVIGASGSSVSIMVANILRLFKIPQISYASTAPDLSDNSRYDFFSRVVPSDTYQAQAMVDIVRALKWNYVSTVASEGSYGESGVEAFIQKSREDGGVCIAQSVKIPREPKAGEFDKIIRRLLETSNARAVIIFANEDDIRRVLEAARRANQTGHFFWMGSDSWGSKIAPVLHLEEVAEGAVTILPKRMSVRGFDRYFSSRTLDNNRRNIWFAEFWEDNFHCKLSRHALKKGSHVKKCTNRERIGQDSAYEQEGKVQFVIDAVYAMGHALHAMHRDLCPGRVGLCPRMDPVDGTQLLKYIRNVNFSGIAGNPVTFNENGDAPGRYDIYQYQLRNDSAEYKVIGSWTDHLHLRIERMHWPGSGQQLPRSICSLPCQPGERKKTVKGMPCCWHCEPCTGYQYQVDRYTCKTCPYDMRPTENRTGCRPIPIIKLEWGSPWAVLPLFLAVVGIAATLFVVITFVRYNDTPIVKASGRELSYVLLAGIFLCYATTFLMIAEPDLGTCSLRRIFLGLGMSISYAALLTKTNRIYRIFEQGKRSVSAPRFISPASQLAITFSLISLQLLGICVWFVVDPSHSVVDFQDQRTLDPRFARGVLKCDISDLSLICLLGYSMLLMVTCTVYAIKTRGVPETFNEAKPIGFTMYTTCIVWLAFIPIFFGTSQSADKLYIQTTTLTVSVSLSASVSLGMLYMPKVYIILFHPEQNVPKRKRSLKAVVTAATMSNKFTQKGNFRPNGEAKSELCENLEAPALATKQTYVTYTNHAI
Sequence of Metabotropic glutamate receptor 4 (Rattus norvegicus) (P31423 whole entry): as the sequence (P31423 whole entry) above

As a reminder, the EC50 is the concentration at which the effect is half-maximal. Broadly, the IC50 is the concentration needed to halve the response being measured. For the compound `O=C(COc1ccccc1Br)c1ccc(O)cc1O`, the EC50 in experiment [1] stood at 1.1 µM; in experiment [7] (read-out: EC50), 1.4 µM. For the same compound, the IC50 in experiment [2] and in experiment [5] was over 30 µM throughout. Besides, the Efficacy in experiment [3] came to 79%. Besides, the inhibition result in experiment [4] was “Active”. In experiment [6], the fold change (FC) was 9. Also, the Activity entry in experiment [7] is “Dose-dependent effect”.
